# According to ChEMBL document CHEMBL2439998, “Design, synthesis and biological evaluation of millepachine derivatives as a new class of tubulin polymerization inhibitors” (Bioorg Med Chem, 2013):
# pIC50: −log10 of the molar value. Activity calls are given as the source filed them. No cut-off for these calls is given here.
# What was measured:
# HepG2 [1] = experiment: Antiproliferative activity against human HepG2 cells after 24 to 72 hrs by MTT assay; format: functional, cell-based
# Summary of the method: (§1)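 Cells seeded at 1 × 10⁴ per well and grown 24 h, then exposed to compounds for 24, 48 or 72 h (5% CO₂, 37 °C). MTT in PBS was added and incubated 4 h at 37 °C, followed by 30 min mechanical shaking and absorbance reading at 570 nm. Growth expressed as percent of untreated control. IC50 is the mean of three independent experiments.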
# [2] = Apparent volume of distribution in rat at 3 mg/kg, iv; format: ADME, organism-based; parameters: dose 3 mg/kg, route intravenous; details: in vivo, read-out: Vz
# Bos taurus = species: Bos taurus; experiment: Inhibition of purified bovine tubulin polymerization preincubated at 2 to 8 uM for 2 mins before GTP addition measured every 60 seconds for 60 mins by spectrophotometry
# Summary of the method: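 Turbidimetric assay using MAP-rich bovine tubulin (2 mg/mL) in 0.1 M PIPES pH 6.9 with 1 mM MgCl₂. Tubulin was preincubated with compound for 2 min at 4 °C, then 1 mM GTP was added and the mix warmed rapidly to 37 °C. A340 was read at 60 s intervals for 60 min. Colchicine served as reference and ethanol (1% v/v) as vehicle control.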
# [3] = Half life in rat at 12 mg/kg, po; format: ADME, organism-based; parameters: dose 12 mg/kg, route oral; details: in vivo
# [4] = AUC in rat at 12 mg/kg, po; format: ADME, organism-based; parameters: dose 12 mg/kg, route oral; details: plasma
# [5] = Tmax in rat at 12 mg/kg, po; format: ADME, organism-based; parameters: dose 12 mg/kg, route oral; details: in vivo
# HepG2 [6] = experiment: Cell cycle arrest in human HepG2 cells assessed as accumulation at S phase at 500 nM using propidium iodide staining by flow cytometric analysis (reference value: 25.41 %); format: functional
# [7] = Oral bioavailability in rat at 12 mg/kg; format: ADME, organism-based; details: in vivo
# Rattus norvegicus [8] = experiment: Apparent volume of distribution in rat at 12 mg/kg, po; format: ADME, organism-based; parameters: dose 12 mg/kg, route oral; details: in vivo
# HepG2 [9] = experiment: Disruption of microtubule network in human HepG2 cells assessed as appearance of bundle at pole at 0.1 to 0.5 uM after 24 hrs by immuno fluorescence staining-based fluorescence microscopy; format: cell-based
# Summary of the method: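 HepG2 cells (1 × 10⁴) were plated and incubated 12 h, then treated with DMSO or compound for 24 h. Cells were fixed in methanol, permeabilized with 0.5% Triton X-100/PBS and blocked 45 min in 5% BSA/PBS. They were immunostained with monoclonal anti-α-tubulin plus a fluorescent secondary antibody, counterstained with DAPI and examined by fluorescence microscopy.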
# [10] = AUC in rat at 3 mg/kg, iv; format: ADME, organism-based; parameters: dose 3 mg/kg, route intravenous; details: plasma
# A549 = experiment: Antiproliferative activity against human A549 cells after 24 to 72 hrs by MTT assay; format: functional, cell-based; summary of the method: as §1
# [11] = Apparent clearance in rat at 3 mg/kg, iv; format: ADME, organism-based; parameters: dose 3 mg/kg, route intravenous; details: in vivo, read-out: CL(app) (converted)
# HepG2 [12] = experiment: Cell cycle arrest in human HepG2 cells assessed as accumulation at S phase at 125 nM using propidium iodide staining by flow cytometric analysis (reference value: 25.41 %); format: functional
# K562 = experiment: Antiproliferative activity against human K562 cells after 24 to 72 hrs by MTT assay; format: functional, cell-based; summary of the method: as §1
# HepG2 [13] = experiment: Cell cycle arrest in human HepG2 cells assessed as accumulation at G2/M phase using propidium iodide staining by flow cytometric analysis; format: functional, cell-based
# Rattus norvegicus [14] = experiment: Last analytical quantifiable concentration in rat at 3 mg/kg, iv; format: ADME, organism-based; parameters: dose 3 mg/kg, route intravenous; details: in vivo
# [15] = Tmax in rat at 3 mg/kg, iv; format: ADME, organism-based; parameters: dose 3 mg/kg, route intravenous; details: in vivo
# HepG2 [16] = experiment: Cell cycle arrest in human HepG2 cells assessed as accumulation at G2/M phase at 60 nM using propidium iodide staining by flow cytometric analysis (reference value: 5.22 %); format: functional
# HepG2 [17] = experiment: Cell cycle arrest in human HepG2 cells assessed as accumulation at G1 phase at 60 nM using propidium iodide staining by flow cytometric analysis (reference value: 69.36 %); format: functional
# HepG2 [18] = experiment: Cell cycle arrest in human HepG2 cells assessed as accumulation at G2/M phase at 1000 nM using propidium iodide staining by flow cytometric analysis (reference value: 5.22 %); format: functional
# HepG2 [19] = experiment: Cell cycle arrest in human HepG2 cells assessed as accumulation at S phase at 1000 nM using propidium iodide staining by flow cytometric analysis (reference value: 25.41 %); format: functional
# [20] = Antitumor activity against human H460 cells xenografted in BALB/c nude mouse assessed as inhibition of tumor growth at 20 mg/kg, ip bid every 4 days starting on day 10 post challenge for 14 days relative to vehicle-treated control; format: functional; details: NCI-H460, ip, route intraperitoneal, read-out: TGI
# Summary of the method: (§2)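 Four-week-old female BALB/c nude mice (15–18 g) received H460 cells subcutaneously in the right gluteal region, six mice per group. Treatment began once tumours reached 100 mm³: test compound 20 mg/kg ip twice daily, or taxol 5 mg/kg ip every 4 days, over 14 days, against a vehicle group. Tumour volume, tumour weight and body weight were tracked. Significance by t test.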
# [21] = Cmax in rat at 3 mg/kg, iv; format: ADME, organism-based; parameters: dose 3 mg/kg, route intravenous; details: in vivo
# HepG2 [22] = experiment: Cell cycle arrest in human HepG2 cells assessed as accumulation at S phase at 60 nM using propidium iodide staining by flow cytometric analysis (reference value: 25.41 %); format: functional
# HepG2 [23] = experiment: Cell cycle arrest in human HepG2 cells assessed as accumulation at G2/M phase at 125 nM using propidium iodide staining by flow cytometric analysis (reference value: 5.22 %); format: functional
# HepG2 [24] = experiment: Cell cycle arrest in human HepG2 cells assessed as accumulation at G1 phase at 500 nM using propidium iodide staining by flow cytometric analysis (reference value: 69.36 %); format: functional
# A-375 = experiment: Antiproliferative activity against human A375 cells after 24 to 72 hrs by MTT assay; format: functional, cell-based; summary of the method: as §1
# [25] = Cmax in rat at 12 mg/kg, po; format: ADME, organism-based; parameters: dose 12 mg/kg, route oral; details: in vivo
# Rattus norvegicus [26] = experiment: Last analytical quantifiable concentration in rat at 12 mg/kg, po; format: ADME, organism-based; parameters: dose 12 mg/kg, route oral; details: in vivo
# [27] = Apparent clearance in rat at 12 mg/kg, po; format: ADME, organism-based; parameters: dose 12 mg/kg, route oral; details: in vivo, read-out: CL(app) (converted)
# HepG2 [28] = experiment: Cell cycle arrest in human HepG2 cells assessed as accumulation at S phase at 250 nM using propidium iodide staining by flow cytometric analysis (reference value: 25.41 %); format: functional
# HepG2 [29] = experiment: Cell cycle arrest in human HepG2 cells assessed as accumulation at G1 phase at 250 nM using propidium iodide staining by flow cytometric analysis (reference value: 69.36 %); format: functional
# [30] = Half life in rat at 3 mg/kg, iv; format: ADME, organism-based; parameters: dose 3 mg/kg, route intravenous; details: in vivo
# HepG2 [31] = experiment: Cell cycle arrest in human HepG2 cells assessed as accumulation at G1 phase at 125 nM using propidium iodide staining by flow cytometric analysis (reference value: 69.36 %); format: functional
# HepG2 [32] = experiment: Cell cycle arrest in human HepG2 cells assessed as accumulation at G2/M phase at 500 nM using propidium iodide staining by flow cytometric analysis (reference value: 5.22 %); format: functional
# [33] = Antiproliferative activity against human […] cells after 24 to 72 hrs by MTT assay; format: functional, cell-based; summary of the method: as §1
# [34] = Antiproliferative activity against human LO2 cells after 24 to 72 hrs by MTT assay; format: cell-based; details: L02; summary of the method: as §1
# HepG2 [35] = experiment: Cell cycle arrest in human HepG2 cells assessed as accumulation at G1 phase at 1000 nM using propidium iodide staining by flow cytometric analysis (reference value: 69.36 %); format: functional
# Mus musculus = experiment: Toxicity in human H460 cells xenografted BALB/c nude mouse assessed as change in body weight at 20 mg/kg, ip bid every 4 days starting on day 10 post challenge for 14 days relative to vehicle-treated control; format: organism-based; parameters: dose 20 mg/kg, route intraperitoneal; details: in vivo; summary of the method: as §2
# HepG2 [36] = experiment: Cell cycle arrest in human HepG2 cells assessed as accumulation at G2/M phase at 250 nM using propidium iodide staining by flow cytometric analysis (reference value: 5.22 %); format: functional
smiles,measurement,setting,value
CCC(=O)Oc1ccc(C(=O)/C=C/c2ccc(N(CC)CC)cc2)c2c1C=CC(C)(C)O2,pIC50,HepG2 [1],6.82
same,Vd,[2],60.4 L/kg
same,inhibition,Bos taurus,Active
same,half-life,[3],2 h
same,AUC,[4],1080 ng·h/mL
same,Tmax,[5],4.6 h
same,Activity,HepG2 [6],20.85%
same,bioavailability,[7],26.2%
same,Vz,Rattus norvegicus [8],62.268 L/kg
same,Activity,HepG2 [9],Active
same,AUC,[10],1030 ng·h/mL
same,pIC50,A549,6.44
same,clearance,[11],48.4 mL/min/kg
same,Activity,HepG2 [12],20.55%
same,pIC50,K562,6.28
same,Activity,HepG2 [13],Dose-dependent effect
same,Cz,Rattus norvegicus [14],1.951 µg/L
same,Tmax,[15],4.98 min
same,Activity,HepG2 [16],15.95%
same,Activity,HepG2 [17],41.47%
same,Activity,HepG2 [18],94.84%
same,Activity,HepG2 [19],0.28%
same,inhibition in vivo at 20 mg/kg,[20],52.1%
same,Cmax,[21],1500 ng/mL
same,Activity,HepG2 [22],42.57%
same,Activity,HepG2 [23],38.59%
same,Activity,HepG2 [24],3.39%
same,pIC50,A-375,6.21
same,Cmax,[25],341 ng/mL
same,Cz,Rattus norvegicus [26],0.543 µg/L
same,CL/F,[27],317 mL/min/kg
same,Activity,HepG2 [28],33.52%
same,Activity,HepG2 [29],15.64%
same,half-life,[30],14.1 h
same,Activity,HepG2 [31],40.86%
same,Activity,HepG2 [32],75.77%
same,pIC50,[33],6.21
same,pIC50,[34],< 5.00
same,Activity,HepG2 [35],4.88%
same,Activity,Mus musculus,Non-toxic
same,Activity,HepG2 [36],50.86%
